Here are results for 20 molecules from ChEMBL document CHEMBL1122644, “Ring-substituted 1,2-dialkylated 1,2-bis(hydroxyphenyl)ethanes. 2. Synthesis and estrogen receptor binding affinity of 4,4'-, 5,5'-, and 6,6'-disubstituted metahexestrols” (J Med Chem, 1984).

Experiment [1] deals with Estrogen receptor (Bos taurus) (UniProt Q9XSB5+P49884). Kind of experiment: Relative binding affinity for calf uterine estrogen receptor is the ratio of molar concentrations of 17-beta-estradiol and compound required to decrease amount of bound [3H]-E2 by 50% X 100. In kind it is protein assay. A digest of the protocol: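 Calf uterine cytosol incubated with [3H]estradiol and competitor at 4 °C for 16 h. Free ligand removed with dextran-coated charcoal, then centrifuged and a supernatant aliquot counted. Six competitor concentrations chosen to span 50% competition on a semilog plot. Molar concentrations of unlabeled estradiol and test compound giving 50% reduction in binding were read from the plot.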

The target of experiment [2] is T1, Estrogen receptor (Mus musculus) (UniProt O08537+P19785). As to the kind of experiment: Anti-estrogenic activity in mouse uterotrophic assay at 0 ug. In kind it is functional. On the set-up: unit not given here. In a few lines:
(§1)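 Immature female NMRI mice, 20 days old (14.5 ± 1.2 g), randomized into groups of 10. Test compound in olive oil (0.1 mL) given subcutaneously daily for 3 days alongside estrone stimulation. Uteri removed 24 h after last injection, fixed in Bouin's solution, washed, dried and weighed. Readout is inhibition of estrone-stimulated uterine growth.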

Experiment [3] concerns the target T1, Estrogen receptor (Mus musculus). As to the kind of experiment: Anti-estrogenic activity in mouse uterotrophic assay at 2.5 ug. In kind it is functional. A digest of the protocol: as §1
The target is the same in experiment [4]. Kind of experiment: Anti-estrogenic activity in mouse uterotrophic assay at 25 ug. It is filed as functional. A digest of the protocol: as §1
For experiment [5] the target is unchanged. Kind of experiment: Anti-estrogenic activity in mouse uterotrophic assay at 5 ug. It is filed as functional. In a few lines: as §1
Experiment [6] has the same target. As to the kind of experiment: Anti-estrogenic activity in mouse uterotrophic assay at 50 ug. It is filed as functional. A digest of the protocol: as §1
Experiment [7] has the same target. Kind of experiment: Anti-estrogenic activity in mouse uterotrophic assay at 500 ug. In kind it is functional. In a few lines: as §1
Experiment [8] has the same target. As to the kind of experiment: Estrogenic activity in mouse uterotrophic assay at 8 ug. It is filed as functional. In a few lines:
(§2)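 Uterotrophic test in 20-day-old immature female NMRI mice (14.5 ± 1.2 g), 10 per group. Daily s.c. injections of compound in 0.1 mL olive oil for 3 days. Uteri excised 24 h after final dose, Bouin-fixed, washed, dried and weighed to measure stimulation of uterine growth.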

The target is the same in experiment [9]. As to the kind of experiment: Estrogenic activity in mouse uterotrophic assay at 80 ug. In kind it is functional. In a few lines:
as §2

Experiment [10] shares this target. Kind of experiment: Estrogenic activity in mouse uterotrophic assay at 0 ug. It is filed as functional. On the set-up: unit not given here. In a few lines: as §2
Experiment [11] shares this target. Kind of experiment: Estrogenic activity in mouse uterotrophic assay at 0.8 ug. In kind it is functional. A digest of the protocol: as §2
For experiment [12] the target is unchanged. As to the kind of experiment: Estrogenic activity in mouse uterotrophic assay at 24 ug. In kind it is functional. In a few lines: as §2
Experiment [13] shares this target. Kind of experiment: Anti-estrogenic activity as inhibition of estrone-stimulated uterine growth in mice at 2.5 mg/kg. It is filed as functional, organism-based. The arrangement: dose 2.5 mg/kg. A digest of the protocol: as §1
Experiment [14] shares this target. As to the kind of experiment: Estrogenic activity as uterotrophic effect in mice at 800 ug dose. In kind it is functional. In a few lines: as §2
Experiment [15] shares this target. Kind of experiment: Anti-estrogenic activity in mouse uterotrophic assay at 1 ug. In kind it is functional. The arrangement: unit not given here. A digest of the protocol:
as §1

The target is the same in experiment [16]. As to the kind of experiment: Anti-estrogenic activity in mouse uterotrophic assay at 100 ug. It is filed as functional. The arrangement: unit not given here. A digest of the protocol: as §1
The target is the same in experiment [17]. As to the kind of experiment: Anti-estrogenic activity in mouse uterotrophic assay at 250 ug. It is filed as functional. A digest of the protocol:
as §1

Experiment [18] shares this target. Kind of experiment: Estrogenic activity in mouse uterotrophic assay at 800 ug. It is filed as functional. In a few lines:
as §2

The target is the same in experiment [19]. Kind of experiment: Estrogenic activity in mouse uterotrophic assay at 16 ug. In kind it is functional. In a few lines: as §2
The target is the same in experiment [20]. Kind of experiment: Estrogenic activity in mouse uterotrophic assay at 2 ug. It is filed as functional. A digest of the protocol:
as §2

The target is the same in experiment [21]. As to the kind of experiment: Estrogenic activity in mouse uterotrophic assay at 240 ug. In kind it is functional. In a few lines: as §2
Experiment [22] has the same target. As to the kind of experiment: Anti-estrogenic activity as inhibition of estrone-stimulated uterine growth in mice at 50 mg/kg. In kind it is functional, organism-based. On the set-up: dose 50 mg/kg. In a few lines: as §1
The target is the same in experiment [23]. Kind of experiment: Anti-estrogenic activity as inhibition of estrone-stimulated uterine growth in mice at 5 mg/kg. In kind it is functional, organism-based. On the set-up: dose 5 mg/kg. A digest of the protocol: as §1
Experiment [24] has the same target. As to the kind of experiment: Anti-estrogenic activity as inhibition of estrone-stimulated uterine growth in mice at 25 mg/kg. It is filed as functional, organism-based. On the set-up: dose 25 mg/kg. In a few lines: as §1
The target is the same in experiment [25]. Kind of experiment: Anti-estrogenic activity as inhibition of estrone-stimulated uterine growth in mice at 100 mg/kg. It is filed as functional, organism-based. The arrangement: dose 100 mg/kg. In a few lines: as §1
Experiment [26] has the same target. As to the kind of experiment: Anti-estrogenic activity as inhibition of estrone-stimulated uterine growth in mice at 1 mg/kg. It is filed as functional, organism-based. The arrangement: dose 1 mg/kg. A digest of the protocol:
as §1

Experiment [27] shares this target. Kind of experiment: Anti-estrogenic activity as inhibition of estrone-stimulated uterine growth in mice at 250 mg/kg. In kind it is functional, organism-based. On the set-up: dose 250 mg/kg. A digest of the protocol: as §1

T1 sequence (O08537 whole entry, looked up): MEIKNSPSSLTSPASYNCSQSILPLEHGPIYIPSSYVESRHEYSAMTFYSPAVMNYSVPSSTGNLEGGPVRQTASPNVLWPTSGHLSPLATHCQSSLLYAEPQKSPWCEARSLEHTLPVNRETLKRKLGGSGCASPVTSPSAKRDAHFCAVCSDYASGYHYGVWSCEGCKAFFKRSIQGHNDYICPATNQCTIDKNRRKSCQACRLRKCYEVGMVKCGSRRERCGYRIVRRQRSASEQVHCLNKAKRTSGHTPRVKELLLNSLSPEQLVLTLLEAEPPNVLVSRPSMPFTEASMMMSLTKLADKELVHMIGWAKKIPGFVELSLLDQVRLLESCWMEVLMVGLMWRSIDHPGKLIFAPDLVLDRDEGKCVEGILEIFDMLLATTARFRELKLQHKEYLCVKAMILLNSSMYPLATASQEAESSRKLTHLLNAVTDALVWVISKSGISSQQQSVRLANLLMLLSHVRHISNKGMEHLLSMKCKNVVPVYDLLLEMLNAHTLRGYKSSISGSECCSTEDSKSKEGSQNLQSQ
T1 sequence (P19785 whole entry, looked up): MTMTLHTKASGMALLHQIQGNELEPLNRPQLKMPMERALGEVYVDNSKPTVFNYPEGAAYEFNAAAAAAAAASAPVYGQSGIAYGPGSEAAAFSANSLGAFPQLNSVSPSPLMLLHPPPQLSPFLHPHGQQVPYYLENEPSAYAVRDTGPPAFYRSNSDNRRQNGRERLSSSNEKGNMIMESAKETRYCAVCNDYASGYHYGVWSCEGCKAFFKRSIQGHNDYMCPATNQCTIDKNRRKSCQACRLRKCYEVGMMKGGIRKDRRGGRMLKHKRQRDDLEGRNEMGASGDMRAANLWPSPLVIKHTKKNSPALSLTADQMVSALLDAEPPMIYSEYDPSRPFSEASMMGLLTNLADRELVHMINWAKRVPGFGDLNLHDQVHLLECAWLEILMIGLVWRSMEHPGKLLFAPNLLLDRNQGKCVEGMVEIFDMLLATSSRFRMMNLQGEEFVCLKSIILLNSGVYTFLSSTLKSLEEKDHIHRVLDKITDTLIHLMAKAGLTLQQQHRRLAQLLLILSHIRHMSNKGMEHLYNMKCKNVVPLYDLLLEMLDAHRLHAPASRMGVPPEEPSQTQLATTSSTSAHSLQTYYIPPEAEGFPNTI

Take `CCC(c1ccc(O)c(Cl)c1)C(CC)c1ccc(O)c(Cl)c1` (stereo not drawn): in [1], the RBA amounted to 1.6.
With `CCC(c1ccc(O)c(C(C)=O)c1)C(CC)c1ccc(O)c(C(C)=O)c1` (stereo not drawn), in experiment [1], the RBA was below 0.01.
On to `CCC(c1cccc(O)c1)C(CC)c1cccc(O)c1` (stereo not drawn), for which the RBA in [1] came to 10. The Activity in [2] stood at 12.5; in experiment [3], 29.5; in experiment [4] it was 28.1; in [5], 23.5; in experiment [6] it was 28.3; in [7] it was 30.9. Further, the Activity turned out to be 14.4 in experiment [8]; 30.5 in experiment [9]; 10.7 in experiment [10]; 11.8 in [11]; 18.5 in experiment [12]. In experiment [13], this molecule gave an inhibition of 27%. The same molecule registered a Weight (mg/g) in experiment [14] of 30.8%.
As for `CCC(c1ccc(O)cc1Cl)C(CC)c1ccc(O)cc1Cl` (stereo not drawn), in [1], the RBA stood at 2.2.
For the molecule `CCC(c1cc(O)cc(Cl)c1)C(CC)c1cc(O)cc(Cl)c1` (stereo not drawn), the RBA in [1] is 0.03.
As to `CCC(c1cc(O)cc(O)c1)C(CC)c1cc(O)cc(O)c1` (stereo not drawn), the RBA in experiment [1] was 0.01.
On the same count and under the same terms, under `CCC(c1ccc(O)c(N(C)C)c1)C(CC)c1ccc(O)c(N(C)C)c1` (stereo not drawn) stands below 0.01.
Regarding `CCC(c1ccc(O)c(Br)c1)C(CC)c1ccc(O)c(Br)c1` (stereo not drawn), in experiment [1], the RBA was found to be 0.25.
The same measure, in the same setting: under `CCC(c1ccc(O)c(F)c1)C(CC)c1ccc(O)c(F)c1` (stereo not drawn) stands 16; under `CCOCc1cc(C(CC)C(CC)c2ccc(O)c(COCC)c2)ccc1O` (stereo not drawn), 0.18.
In the case of `CC[C@H](c1ccc(O)cc1)[C@@H](CC)c1ccc(O)cc1`, the RBA in experiment [1] was 27.
Still for that read-out and setting: under `CCC(c1ccc(Br)c(O)c1)C(CC)c1ccc(Br)c(O)c1` (stereo not drawn) stands 0.03; under `CCC(c1ccc(O)cc1C)C(CC)c1ccc(O)cc1C` (stereo not drawn), 8.5.
For the molecule `CCc1cc(C(CC)C(CC)c2ccc(O)c(CC)c2)ccc1O` (stereo not drawn), the RBA in experiment [1] is 1.2.
Same read-out and setting: the same measure for `CCC(c1ccc(O)c(I)c1)C(CC)c1ccc(O)c(I)c1` (stereo not drawn): 0.17.
On to `CCC(c1ccc(CN(C)C)c(O)c1)C(CC)c1ccc(CN(C)C)c(O)c1` (stereo not drawn), for which the RBA in experiment [1] is below 0.01.
In the case of `CCC(c1ccc(F)c(O)c1)C(CC)c1ccc(F)c(O)c1` (stereo not drawn), the RBA in experiment [1] came to 1.1. The Activity in [2] amounted to 13.5; in experiment [15], 34.2; in experiment [16], 22.4; in experiment [4] it was 28.6; in [17] it was 24.4; in [5], 30.2. For the same molecule, the Activity came to 24.7 in [6]; 18.5 in experiment [8]; 31.8 in experiment [9]; 32.6 in [18]; 8.7 in experiment [10]; 25.4 in experiment [19]. Moreover, the Activity in experiment [20] came to 8.9; in experiment [21], 32.8. Besides, the inhibition in [22] turned out to be 50%; in experiment [23], 25%; in experiment [24] it was 32%; in experiment [25] it was 60%; in experiment [26] it was 7%; in experiment [27], 51%.
For the molecule `CCC(c1ccc(O)c([N+](=O)[O-])c1)C(CC)c1ccc(O)c([N+](=O)[O-])c1` (stereo not drawn), the RBA in experiment [1] stood at 0.14.
Take `CCC(c1ccc(Cl)c(O)c1)C(CC)c1ccc(Cl)c(O)c1` (stereo not drawn): the RBA in [1] was found to be 0.07.
Still for that read-out and setting: under `CCC(c1cc(O)ccc1O)C(CC)c1cc(O)ccc1O` (stereo not drawn) stands below 0.01.

A word on the inhibition: it is the relative decrease from the control value, in per cent.
